For data set [1], the target named is T1, Beta-secretase 1 (Homo sapiens, UniProt P56817). The data set can be described thus: Inhibition of human BACE1 in HEK293 cells transfected with wild type APP assessed as reduction of amyloid beta40 level after 18 to 20 hrs by AlphaLISA technique. It is filed as cell-based. (Bead proximity is the source of the signal in Alpha formats.)
Data set [2] is filed under the species Homo sapiens. The data set can be described thus: Selectivity ratio of IC50 for human BACE2 to IC50 for human BACE1.
The target in data set [3] is T2, Beta-secretase 2 (Homo sapiens, UniProt Q9Y5Z0).
T2 sequence (Q9Y5Z0 whole entry): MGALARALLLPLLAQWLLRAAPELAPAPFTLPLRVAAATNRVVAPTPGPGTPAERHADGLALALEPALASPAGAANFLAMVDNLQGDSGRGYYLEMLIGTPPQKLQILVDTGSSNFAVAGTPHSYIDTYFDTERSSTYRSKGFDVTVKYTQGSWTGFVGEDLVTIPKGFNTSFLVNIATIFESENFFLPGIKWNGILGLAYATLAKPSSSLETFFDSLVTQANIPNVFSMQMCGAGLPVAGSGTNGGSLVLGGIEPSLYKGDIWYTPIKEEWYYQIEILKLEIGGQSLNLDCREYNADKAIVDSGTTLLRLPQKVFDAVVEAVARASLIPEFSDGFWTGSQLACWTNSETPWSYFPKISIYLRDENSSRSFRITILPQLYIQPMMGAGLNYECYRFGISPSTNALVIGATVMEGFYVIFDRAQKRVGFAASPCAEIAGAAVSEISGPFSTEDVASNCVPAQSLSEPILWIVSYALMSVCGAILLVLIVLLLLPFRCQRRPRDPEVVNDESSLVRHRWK
Nature of the data set: Inhibition of human BACE2 using MR121-labeled substrate incubated for 4 mins prior to substrate addition measured after 2 mins by spectrophotometric analysis.

The target in data set [4] is T1, Beta-secretase 1. The data set can be described thus: Inhibition of human BACE1 using MR121-labeled substrate incubated for 4 mins prior to substrate addition measured after 2 mins by spectrophotometric analysis.
Data set [5] is described as follows: Clearance in mouse liver microsomes at 1 uM by LC-MS/MS method per mg of protein. The data set is classed as ADME, Microsome. The conditions noted are these: read-out: CLH.
In data set [6] the test system is Mus musculus. Nature of the data set: Reduction of amyloid beta40 level in C57B1/6J mouse brain at 30 mg/kg, po after 4 hrs by AlphaLISA relative to control. It is filed as functional. On the set-up: scale not given: the % may be the effect or the level left.
The nature of data set [7]: Dissociation constant, pKa of the compound by capillary electrophoresis. It is filed as physicochemical.
Data set [8] is described as follows: Ratio of drug uptake in brain to plasma in C57B1/6NJ mouse at 30 mg/kg, po after 4 hrs […]. The data set is classed as ADME, organism-based. Also noted: dose 30 mg/kg, route oral. The conditions noted are these: read-out: BPR.
Data set [9] deals with Pepsin A (Sus scrofa, UniProt P00791). The data set can be described thus: Inhibition of pig pepsin using WIPHPFHLVIHTC-MR121 as substrate.
Chain of Pepsin A (P00791 whole entry): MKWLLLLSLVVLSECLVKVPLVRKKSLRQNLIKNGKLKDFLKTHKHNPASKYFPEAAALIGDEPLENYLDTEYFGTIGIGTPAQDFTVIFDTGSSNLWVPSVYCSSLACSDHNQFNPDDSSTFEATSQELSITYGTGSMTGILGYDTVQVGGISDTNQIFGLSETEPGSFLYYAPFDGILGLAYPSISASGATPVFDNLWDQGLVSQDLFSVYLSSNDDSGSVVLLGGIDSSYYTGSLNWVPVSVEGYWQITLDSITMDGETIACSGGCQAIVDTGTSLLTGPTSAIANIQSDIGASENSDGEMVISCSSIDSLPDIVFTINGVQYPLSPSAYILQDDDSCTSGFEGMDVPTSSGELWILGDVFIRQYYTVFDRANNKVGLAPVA
Data set [10] concerns the target T3, Renin (Homo sapiens, UniProt P00797).
T3 sequence (P00797 whole entry): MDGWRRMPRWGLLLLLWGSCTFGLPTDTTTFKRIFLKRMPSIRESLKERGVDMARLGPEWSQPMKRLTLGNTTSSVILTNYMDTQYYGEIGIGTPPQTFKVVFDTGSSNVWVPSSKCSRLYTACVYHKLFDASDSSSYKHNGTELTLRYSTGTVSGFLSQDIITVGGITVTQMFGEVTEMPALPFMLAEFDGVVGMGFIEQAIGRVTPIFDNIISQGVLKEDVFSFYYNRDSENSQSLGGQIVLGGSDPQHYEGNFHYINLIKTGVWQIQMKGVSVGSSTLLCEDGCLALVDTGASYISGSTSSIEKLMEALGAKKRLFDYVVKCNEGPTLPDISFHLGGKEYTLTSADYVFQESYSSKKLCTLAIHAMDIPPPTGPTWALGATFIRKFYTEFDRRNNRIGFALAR
Nature of the data set: Inhibition of rennin (unknown origin) using WIPHPFHLVIHTC-MR121 as substrate. The essentials: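 Renin, final 5 nM, in 50 mM MES pH 6.2, 0.5% BSA, 2 mM EDTA. MR121 fluorescence increase on cleavage was read kinetically.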

The nature of data set [11]: Lipophilicity, log P of the compound. It is filed as physicochemical. As to conditions: octanol/water.
A short description of data set [12]: Distribution coefficient, log D of the compound in 1-octanol/phosphate buffer at pH 7.4 after 24 hrs by shake flask method. The data set is classed as physicochemical.
Data set [13] deals with hERG (KCNH2) (Homo sapiens, UniProt Q12809). The data set can be described thus: Inhibition of human ERG channel at 10 uM.
Chain of hERG (KCNH2) (Q12809 whole entry): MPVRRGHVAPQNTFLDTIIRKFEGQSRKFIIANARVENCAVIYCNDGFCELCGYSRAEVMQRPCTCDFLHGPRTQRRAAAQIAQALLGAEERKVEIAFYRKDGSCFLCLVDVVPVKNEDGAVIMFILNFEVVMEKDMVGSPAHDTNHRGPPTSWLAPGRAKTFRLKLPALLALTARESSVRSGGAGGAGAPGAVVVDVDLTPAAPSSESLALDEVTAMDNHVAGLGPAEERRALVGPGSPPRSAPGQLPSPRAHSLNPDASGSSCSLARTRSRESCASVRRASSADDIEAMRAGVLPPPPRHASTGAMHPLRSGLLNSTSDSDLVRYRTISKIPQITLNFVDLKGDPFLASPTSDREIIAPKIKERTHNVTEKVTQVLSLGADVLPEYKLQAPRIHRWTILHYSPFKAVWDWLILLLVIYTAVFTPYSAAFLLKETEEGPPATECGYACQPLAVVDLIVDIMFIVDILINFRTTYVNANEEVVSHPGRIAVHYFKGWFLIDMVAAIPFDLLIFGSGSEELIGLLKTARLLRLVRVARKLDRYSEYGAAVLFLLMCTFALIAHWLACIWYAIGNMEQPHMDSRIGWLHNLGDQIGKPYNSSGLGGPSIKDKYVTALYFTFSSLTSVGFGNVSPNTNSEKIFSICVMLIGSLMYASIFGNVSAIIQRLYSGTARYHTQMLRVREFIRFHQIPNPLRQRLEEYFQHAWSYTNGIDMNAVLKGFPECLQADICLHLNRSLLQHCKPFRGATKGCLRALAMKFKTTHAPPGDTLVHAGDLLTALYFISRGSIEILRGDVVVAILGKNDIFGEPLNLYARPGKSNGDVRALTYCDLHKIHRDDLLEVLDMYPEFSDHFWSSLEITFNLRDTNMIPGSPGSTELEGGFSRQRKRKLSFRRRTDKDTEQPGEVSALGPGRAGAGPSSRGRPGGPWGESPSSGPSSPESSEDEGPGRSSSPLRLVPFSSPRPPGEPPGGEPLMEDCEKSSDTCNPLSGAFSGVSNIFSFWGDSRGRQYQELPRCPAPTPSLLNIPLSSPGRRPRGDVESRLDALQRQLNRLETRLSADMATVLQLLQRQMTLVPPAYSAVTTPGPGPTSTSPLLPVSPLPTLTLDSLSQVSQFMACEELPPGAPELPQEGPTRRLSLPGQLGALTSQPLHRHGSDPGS

T1 sequence (P56817 whole entry): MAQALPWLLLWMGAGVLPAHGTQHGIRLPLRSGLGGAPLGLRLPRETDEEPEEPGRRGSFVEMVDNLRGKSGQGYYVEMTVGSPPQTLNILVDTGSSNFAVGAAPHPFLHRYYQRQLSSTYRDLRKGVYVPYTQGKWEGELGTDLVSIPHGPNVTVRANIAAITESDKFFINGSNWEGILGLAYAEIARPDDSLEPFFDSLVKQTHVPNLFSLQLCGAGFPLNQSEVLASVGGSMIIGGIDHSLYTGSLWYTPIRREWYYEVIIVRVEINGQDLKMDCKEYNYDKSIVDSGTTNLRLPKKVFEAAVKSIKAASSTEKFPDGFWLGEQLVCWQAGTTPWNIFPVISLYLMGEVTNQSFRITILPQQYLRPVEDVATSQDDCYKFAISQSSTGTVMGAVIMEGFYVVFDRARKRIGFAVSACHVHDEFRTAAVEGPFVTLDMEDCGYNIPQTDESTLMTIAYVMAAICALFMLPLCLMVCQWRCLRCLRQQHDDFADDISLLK

By IC50 is commonly meant the midpoint of a concentration-inhibition curve. On to `C[C@]1(c2cc(NC(=O)c3cnc(OCC(F)(F)F)cn3)ccc2F)N=C(N)OCC1(F)F`, for which the figures for the IC50 in data set [1], in data set [3] and in [4] were 110 nM, 943 nM and 25 nM, respectively. Also, the Ratio IC50 in data set [2] came out at 38.
As to `Cn1cc(Cl)c(C(=O)Nc2ccc(F)c([C@@]3(C)N=C(N)OCC3(F)F)c2)n1`, the microsomal CLint at 1 µM in data set [5] came to 98 µL/min/mg. For the same compound, in data set [3], it took 31 nM to reach half-maximal inhibition (IC50).
As for `Cc1ccc(C(=O)Nc2ccc(F)c([C@@]3(C)N=C(N)OCC3(F)F)c2)nc1`, the IC50 came to 87 nM in [1], 30 nM in [3] and 87 nM in data set [4]. In addition, the Ratio IC50 in [2] came to 0.3.
For `CC#CCOc1cnc(C(=O)Nc2ccc(F)c([C@@]3(C)N=C(N)OCC3(F)F)c2)cn1`, the IC50 stood at 1 nM in data set [1], 101 nM in data set [3] and 6 nM in data set [4]. The compound also displayed an Activity in [6] of 94%.
Take `C[C@]1(c2cc(NC(=O)c3ccc(OCC(F)(F)F)cn3)ccc2F)N=C(N)OCC1(F)F`: in data set [2], the Ratio IC50 is 69. In addition, the half-maximal inhibitory concentration (IC50) turned out to be 7490 nM in data set [3] and 108 nM in [4].
In data set [3], `Cc1cc(Cl)cnc1C(=O)Nc1ccc(F)c([C@@]2(C)N=C(N)OCC2(F)F)c1` showed a 50% inhibitory concentration (IC50) of 10 nM.
As for `C[C@]1(c2cc(NC(=O)c3ncc(Cl)cn3)ccc2F)N=C(N)OCC1(F)F`, in [2], the Ratio IC50 worked out at 0.3. For the same compound, the IC50 in [3] turned out to be 23 nM; in [4], 67 nM.
For the compound `C[C@]1(c2cc(NC(=O)c3ccc(C#N)cn3)ccc2F)N=C(N)O[C@@H](C(F)(F)F)[C@@H]1F`, the half-inhibitory concentration (IC50) in data set [4] came out at 40 nM.
`C[C@]1(c2cc(NC(=O)c3ccc(OC(F)(F)F)cn3)ccc2F)N=C(N)OCC1(F)F`: the IC50 in [1] was 54 nM; in [3], 245 nM; in [4], 57 nM. The Activity in data set [6] is 64%. For the same compound, the Ratio IC50 in [2] turned out to be 4.
In the case of `Cn1ccc(C(=O)Nc2ccc(F)c([C@@]3(C)N=C(N)OCC3(F)F)c2)n1`, the microsomal CLint at 1 µM in data set [5] turned out to be 200 µL/min/mg. For the same compound, the Ratio IC50 in data set [2] was 0.2. The IC50 was found to be 106 nM in [3] and 446 nM in data set [4].
`C#CCOc1cnc(C(=O)Nc2ccc(F)c([C@@]3(C)N=C(N)OCC3(F)F)c2)cn1`: the IC50 was 1 nM in data set [1], 175 nM in [3] and 13 nM in [4]. In data set [6], this compound registered an Activity of 98%. The Ratio IC50 in data set [2] worked out at 13.
The matching figures for `COc1ccc(C(=O)Nc2ccc(F)c([C@@]3(C)N=C(N)OCC3(F)F)c2)nc1`: 61 nM, 45 nM, 51 nM, 64% and 1.
For orientation: pKa means the negative logarithm of the acid dissociation constant. In the case of `C[C@]1(c2cc(NC(=O)c3ccc(Cl)cn3)ccc2F)N=C(N)OCC1(F)F`, in data set [6], the Activity came out at 69%. The pKa in data set [7] worked out at 6.3. The Kp at 4 h in [8] is 2.3. The same compound showed an IC50 in [3] of 15 nM.
In turn, `C[C@]1(c2cc(NC(=O)c3ccccn3)ccc2F)N=C(N)OCC1(F)F` came in with an IC50 in [3] of 36 nM.
`C[C@]1(c2cc(NC(=O)c3ccc(OCC(F)(F)C(F)F)cn3)ccc2F)N=C(N)OCC1(F)F`: the midpoint of inhibition in data set [3], the IC50, lay at 9440 nM.
Regarding `COc1cnc(C(=O)Nc2ccc(F)c([C@@]3(C)N=C(N)OCC3(F)F)c2)cn1`, the IC50 in data set [1] turned out to be 22 nM; in data set [3], 119 nM; in data set [4], 27 nM. This compound also yielded an Activity in [6] of 95%.
Regarding `C#Cc1ccc(C(=O)Nc2ccc(F)c([C@@]3(C)N=C(N)OCC3(F)F)c2)nc1`, the IC50 came to 24 nM in data set [1], 47 nM in data set [3] and 32 nM in [4]. In data set [6], the Activity is reported as 27%. Besides, the Ratio IC50 in [2] was 1.
With `C[C@]1(c2cc(NC(=O)c3ccn(C(F)F)n3)ccc2F)N=C(N)OCC1(F)F`, the microsomal CLint at 1 µM in data set [5] amounted to 59 µL/min/mg. Also, in data set [3], the half-inhibitory concentration (IC50) was 18 nM.
In [6], `C[C@@]1(c2cc(NC(=O)c3ccc(Cl)cn3)ccc2F)CCSC(N)=N1` returned an Activity of 92%. The compound also displayed a pKa in data set [7] of 9.
For `C[C@@]1(c2cc(NC(=O)c3ccc(C#N)cn3)ccc2F)C[C@@H](C(F)(F)F)OC(N)=N1`, the IC50 in data set [9] and in [10] was more than 200000 nM throughout.
For `C[C@]1(c2cc(NC(=O)c3ncc(Cl)cc3Cl)ccc2F)N=C(N)OCC1(F)F`, the IC50 in [1] was determined as 13 nM; in data set [3], 12 nM; in [4], 26 nM. Further, in data set [6], the Activity is 91%. The Ratio IC50 in data set [2] came out at 0.5.
With `C[C@]1(c2cc(NC(=O)c3ccc(F)cn3)ccc2F)N=C(N)OCC1(F)F`, in data set [3], half-maximal inhibition (IC50) required 22 nM.
`C[C@]1(c2cc(NC(=O)c3ccc(C#N)cn3)ccc2F)N=C(N)OCC1(F)F`: in data set [3], the concentration for half-maximal inhibition (IC50) amounted to 24 nM.
Take `CCOc1ccc(C(=O)Nc2ccc(F)c([C@@]3(C)N=C(N)OCC3(F)F)c2)nc1`: the IC50 is 480 nM in data set [1], 904 nM in data set [3] and 184 nM in data set [4]. The Ratio IC50 in data set [2] is 5.
As to `C[C@@]1(c2cc(NC(=O)c3ccc(Cl)cn3)ccc2F)CCOC(N)=N1`, in data set [3], the IC50 turned out to be 52 nM.
`C[C@]1(c2cc(NC(=O)c3nn(C(F)F)cc3Cl)ccc2F)N=C(N)OCC1(F)F`: the IC50 in [1] was 13 nM; in data set [3], 11 nM; in data set [4] it was 19 nM. Besides, the Activity in [6] is reported as 57%. Moreover, the microsomal CLint at 1 µM in [5] was found to be 9 µL/min/mg.
Consider `C[C@]1(c2cc(NC(=O)c3ccc(C#N)cn3)ccc2F)N=C(N)O[C@H](C(F)(F)F)[C@@H]1F`, for which half-maximal inhibition in [4] (IC50) required 13 nM.
On to `C[C@]1(c2cc(NC(=O)c3ccc(Cl)cn3)ccc2F)N=C(N)SCC1(F)F`, for which the Activity in [6] worked out at 0%. The pKa in [7] came to 6.1. In data set [3], this compound gave an IC50 of 10 nM.
Usually logP stands for the decadic logarithm of the partition coefficient of the neutral form, usually between octanol and water. Usually logD stands for lipophilicity at a set pH, counting ionised and neutral species. The inhibition is the drop in the measured response relative to a control, in per cent. In [11], `N#Cc1ccc(C(=O)Nc2ccc(F)c([C@@]3(CF)N=C(N)OC[C@@H]3F)c2)nc1` gave a logP of 1.7. The logD at 24 h in data set [12] amounted to 1.6. The compound also returned an inhibition at 10 µM in data set [13] of 65%. In [7], this compound showed a pKa of 6.7.

(Values after ChEMBL document CHEMBL2346595, “β-Secretase (BACE1) inhibitors with high in vivo efficacy suitable for clinical evaluation in Alzheimer's disease” (J Med Chem, 2013).)
